We go through 19 compounds from ChEMBL document CHEMBL2010655, “Chemical constituents from the aerial parts of Aster koraiensis with protein glycation and aldose reductase inhibitory activities” (J Nat Prod, 2012).

By IC50 is commonly meant the concentration at which inhibition is half-maximal. High values mean lower potency, low ones higher potency.

Series [1] is described as follows: Inhibition of advanced glycation end-products formation after 14 days by spectrofluorimetry. The format is physicochemical. In a few lines: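 Glycation end-product formation measured by an established literature method. Fluorescent reaction products read spectrofluorometrically after a 14-day incubation. Aminoguanidine served as the positive control. Triplicate experiments, reported as mean ± SD. IC50 calculated from the dose–inhibition curve.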

Series [2] deals with Aldo-keto reductase family 1 member B1 (Rattus norvegicus, UniProt P07943). Nature of the series: Inhibition of Sprague-Dawley rat lens aldose reductase.

Regarding `CC(/C=C1\SC(=S)N(CC(=O)O)C1=O)=C\c1ccccc1`, in series [1], the IC50 is above 50 µM.

With `COc1cc(-c2oc3cc(O)cc(O)c3c(=O)c2O[C@@H]2O[C@H](CO)[C@@H](O)[C@H](O)[C@H]2O)ccc1O` (stereo in doubt; 7), the IC50 in series [1] came to 44.4 µM; in series [2], 9.3 µM.

On to `O=C(/C=C/c1ccc(O)c(O)c1)O[C@@H]1C[C@](O)(C(=O)O)C[C@@H](O)[C@H]1O` [CHLOROGENIC ACID], for which the half-maximal inhibitory concentration (IC50) in series [1] is above 50 µM; in series [2], 0.95 µM.

Compound `O=C(/C=C/c1ccc(O)c(O)c1)O[C@@H]1C[C@](O)(C(=O)O)C[C@@H](OC(=O)/C=C/c2ccc(O)c(O)c2)[C@H]1O` showed an IC50 in series [1] of 6.6 µM.

Take `CC[C@H](CC[C@@H](C)[C@H]1CC[C@H]2[C@@H]3CC=C4C[C@@H](O[C@@H]5O[C@H](CO)[C@@H](O)[C@H](O)[C@H]5O)CC[C@]4(C)[C@H]3CC[C@]12C)C(C)C` [SITOGLUSIDE]: the IC50 in series [1] was above 50 µM; in series [2], above 30 µM.

Take `C[C@@H]1O[C@@H](OC[C@H]2O[C@@H](Oc3c(-c4ccc(O)cc4)oc4cc(O)cc(O)c4c3=O)[C@H](O)[C@@H](O)[C@@H]2O)[C@H](O)[C@H](O)[C@H]1O` [NICOTIFLOROSIDE]: the IC50 is above 50 µM in series [1] and 11.3 µM in series [2].

As to `CC1=CC[C@@H](O)[C@]2(C)[C@@H](OC(=O)/C=C/c3ccc(O)cc3)C[C@@H](C(C)C)[C@@H](O[C@@H]3O[C@H](CO)[C@@H](O)[C@H](O)[C@H]3O)[C@@H]12`, the IC50 in series [1] was above 50 µM; in series [2] it was above 30 µM.

As to `CC1=CC[C@H](O)[C@]2(C)[C@H]1[C@@H](O[C@@H]1O[C@H](CO)[C@@H](O)[C@H](O)[C@H]1O)[C@H](C(C)(C)O)C[C@H]2OC(=O)/C=C/c1ccc(O)cc1`, the IC50 in series [1] was above 50 µM; in series [2], above 30 µM.

As for `C=CCCCCC/C=C/[C@H](O)C#CC#C[C@@H](O)[C@H](C)O` [GYMNASTERKOREAYNE E], the IC50 in series [1] was above 50 µM; in series [2] it was above 30 µM.

As for `O=c1c(O[C@@H]2OC[C@H](O)[C@H](O)[C@H]2O)c(-c2ccc(O)c(O)c2)oc2cc(O)cc(O)c12` [GUAJAVERIN], the IC50 amounted to 9 µM in series [1] and 0.32 µM in series [2].

Take `C=C(CO[C@@H]1O[C@H](CO)[C@@H](O)[C@H](O)[C@H]1O)[C@H]1Oc2cc(C(C)=O)c(O)cc2[C@@H]1OC`: the IC50 is above 50 µM in series [1] and above 30 µM in series [2].

In the case of `C/C=C/C#CC#C[C@H](O)CCO` [GYMNASTERKOREAYNE A], the figures for the IC50 in series [1] and in series [2] were above 50 µM and above 30 µM, respectively.

Consider `O=c1c(O[C@@H]2O[C@H](CO)[C@@H](O)[C@H](O)[C@H]2O)c(-c2ccc(O)c(O)c2)oc2cc(O)cc(O)c12` [ISOQUERCETIN], for which the IC50 in series [1] is 9.2 µM; in series [2] it was 4.4 µM.

Consider `O=C(/C=C/c1ccc(O)c(O)c1)O[C@H]1[C@H](O)C[C@](O)(C(=O)O)C[C@H]1OC(=O)/C=C/c1ccc(O)c(O)c1`, for which the IC50 in series [1] amounted to 6.4 µM; in series [2] it was 2.3 µM.

For the compound `N=C(N)NN` [PIMAGEDINE], the IC50 is 966 µM in series [1] and above 30 µM in series [2].

Regarding `COc1cc(-c2oc3cc(O)cc(O)c3c(=O)c2O[C@@H]2O[C@H](CO[C@@H]3O[C@@H](C)[C@H](O)[C@@H](O)[C@H]3O)[C@@H](O)[C@H](O)[C@H]2O)ccc1O` [NARCISSIN], the figures for the half-maximal inhibitory concentration (IC50) in series [1] and in series [2] were above 50 µM and 12.1 µM, respectively.

For the compound `CC[C@H](/C=C/[C@@H](C)[C@H]1CC[C@H]2C3=CC[C@H]4C[C@@H](O)CC[C@]4(C)[C@H]3CC[C@]12C)C(C)C`, the IC50 in series [1] was above 50 µM; in series [2], above 30 µM.

Turning to `C=CCc1ccc(O[C@@H]2O[C@H](CO)[C@@H](O)[C@H](O)[C@H]2O)c(OC)c1` [CITRUSIN C], the IC50 was above 50 µM in series [1] and above 30 µM in series [2].

On to `C/C=C/C#CC#CCCCO[C@@H]1O[C@H](CO)[C@@H](O)[C@H](O)[C@H]1O`, for which the IC50 in series [1] is above 50 µM; in series [2], above 30 µM.
